Results of several laboratories.
Protocols differ between the studies behind these lines.
Target: Serine/threonine-protein kinase 17A (STK17A, Homo sapiens, UniProt Q9UEE5)
One construct used (Q9UEE5 1-414): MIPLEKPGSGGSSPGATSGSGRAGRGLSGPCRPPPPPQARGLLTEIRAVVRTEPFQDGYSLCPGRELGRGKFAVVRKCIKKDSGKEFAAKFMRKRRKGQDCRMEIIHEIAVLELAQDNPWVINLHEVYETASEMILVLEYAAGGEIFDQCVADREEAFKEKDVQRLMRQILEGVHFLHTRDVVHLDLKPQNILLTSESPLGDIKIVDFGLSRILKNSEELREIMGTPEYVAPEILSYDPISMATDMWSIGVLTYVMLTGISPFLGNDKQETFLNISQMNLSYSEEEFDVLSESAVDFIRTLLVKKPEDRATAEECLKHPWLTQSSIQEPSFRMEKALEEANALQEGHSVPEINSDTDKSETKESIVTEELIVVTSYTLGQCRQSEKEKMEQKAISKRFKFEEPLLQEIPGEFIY

Cc1ccc(NC(=O)c2ccnc(C(F)(F)F)c2)cc1-c1cc(OCCO)nc(N2CCOCC2)c1 — remaining binding (binding; 1 µM): 91%
Cc1cc(O)c(-c2ccc([C@@H](C)CN(C)C)cc2)c2c1[nH]c(=O)c1sccc12 — inhibition (cell-free assay, inhibitor; 0.1 µM): 3.3%
CCCCC(=O)Nc1ccc(-c2ccc3ncn(CCC)c(=O)c3c2)cn1 — remaining binding (binding, competition with immobilised ligand; 0.5 µM): 100%
COc1ccc2[nH]c3c4[nH]c5ccc(OC)cc5c4c4c(c3c2c1)C(=O)NC4=O — remaining binding (binding; 1 µM): 0.4%
C=CC(=O)N1CCC[C@@H](n2nc(-c3ccc(Oc4ccccc4)cc3)c3c(N)ncnc32)C1 — inhibition (enzyme activity, inhibitor; 1 µM): 8%
CC(C)S(=O)(=O)c1ccc2nccc(Nc3ccc4sc(C5CCCC5)nc4c3)c2c1 — activity vs control (enzyme activity, inhibitor; 1 µM): 108%
COc1ccc2oc(-c3ccc4nc(N)oc4c3)c/c(=N\c3ccccc3NC(=O)CCN)c2c1 — remaining binding (binding; 1 µM): 89%
CC#CC(=O)N1CCC[C@H]1c1nc(-c2ccc(C(=O)Nc3ccccn3)cc2)c2c(N)nccn12 — inhibition (enzyme activity, inhibitor; 1 µM): 0%
